From ChEMBL document CHEMBL4819149, “A facile reaction to access novel structural sulfonyl-hybridized imidazolyl ethanols as potential DNA-targeting antibacterial agents” (Bioorg Med Chem Lett, 2021)
In brackets after ≈: the same amount, converted by molar mass. Activity calls are given as the source filed them. The calls are words filed in the database; no cut-off is given here.

What was measured:
Staphylococcus aureus [1] = assay: Antibacterial activity against Staphylococcus aureus ATCC 29213 assessed as bacterial growth inhibition by broth microdilution method; type: functional
Method in brief: (§1)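 MIC values reported in µg/mL, determined by broth microdilution in microdilution plates.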

Acinetobacter baumannii = assay: Antibacterial activity against Acinetobacter baumannii assessed as bacterial growth inhibition by broth microdilution method; type: functional; method in brief: as §1
Staphylococcus aureus [2] = assay: Antibacterial activity against Staphylococcus aureus ATCC 25923 assessed as bacterial growth inhibition by broth microdilution method; type: functional; method in brief: as §1
Enterococcus faecalis [3] = assay: Antibacterial activity against Enterococcus faecalis assessed as bacterial growth inhibition by broth microdilution method; type: functional; method in brief: as §1
Staphylococcus aureus [4] = assay: Antibacterial activity against Staphylococcus aureus assessed as bacterial growth inhibition by broth microdilution method; type: functional; method in brief: as §1
Pseudomonas aeruginosa [5] = assay: Antibacterial activity against Pseudomonas aeruginosa ATCC 27853 assessed as bacterial growth inhibition by broth microdilution method; type: functional; method in brief: as §1
Escherichia coli [6] = assay: Antibacterial activity against Escherichia coli ATCC 25922 assessed as bacterial growth inhibition by broth microdilution method; type: functional; method in brief: as §1
Klebsiella pneumoniae = assay: Antibacterial activity against Klebsiella pneumonia assessed as bacterial growth inhibition by broth microdilution method; type: functional; method in brief: as §1
Escherichia coli [7] = assay: Antibacterial activity against Escherichia coli assessed as bacterial growth inhibition by broth microdilution method; type: functional; method in brief: as §1
Staphylococcus aureus [8] = assay: Antibacterial activity against methicillin-resistant Staphylococcus aureus assessed as bacterial growth inhibition by broth microdilution method; type: functional
Method in brief: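 MIC read by micro broth dilution; values given in μg/mL.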

Pseudomonas aeruginosa [9] = assay: Antibacterial activity against Pseudomonas aeruginosa assessed as bacterial growth inhibition by broth microdilution method; type: functional; method in brief: as §1
Staphylococcus aureus [10] = assay: Antibacterial activity against methicillin-resistant Staphylococcus aureus measured after 13 passages by broth microdilution method; type: functional, organism-based
Staphylococcus aureus [11] = assay: Potency index, ratio of norfloxacin MIC to test compound MIC for methicillin-resistant Staphylococcus aureus assessed as bacterial growth inhibition by broth microdilution method; type: functional
DNA [12] = assay: Binding affinity to DNA (unknown origin) assessed as red shift in absorption maxima by UV-vis spectrophotometric analysis; type: nucleic-acid assay
Method in brief: (§2)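 DNA UV-vis absorption spectra were recorded with increasing test compound concentration, following the 260 nm peak intensity and position. Hypochromism was judged by comparing the summed absorbance of free DNA and free compound with the measured absorbance of the compound-DNA complex.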

[13] = Cytotoxicity against human […] assessed as reduction in cell viability at 100 ug/ml by MTT assay; type: cell-based; conditions: dose 100 µg/ml
Method in brief: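 Endothelial […] were exposed to a range of compound concentrations up to 100 µg/mL, and viability was read by MTT assay.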

Enterococcus faecalis [14] = assay: Potency index, ratio of sulfathiazole MIC to test compound MIC for Enterococcus faecalis assessed as bacterial growth inhibition by broth microdilution method; type: functional
Staphylococcus aureus [15] = assay: Potency index, ratio of sulfathiazole MIC to test compound MIC for methicillin-resistant Staphylococcus aureus assessed as bacterial growth inhibition by broth microdilution method; type: functional
DNA [16] = assay: Binding affinity to DNA (unknown origin) assessed as increase in maximum absorption peak of DNA at 260 nm by UV-vis spectrophotometric analysis; type: nucleic-acid assay; method in brief: as §2
DNA [17] = assay: Binding affinity to DNA (unknown origin) assessed as hypochromic shift by UV-vis spectrophotometric analysis; type: nucleic-acid assay; method in brief: as §2
Calf thymus DNA = assay: Binding affinity to calf thymus DNA assessed as DNA intercalation by competitive neutral red dye displacement based UV-Vis absorbance analysis; conditions: Bos taurus
Method in brief: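 Neutral red (NR) competition: absorbance around 530 nm was followed with test compound and increasing calf thymus DNA, compared against free NR titrated with increasing calf thymus DNA.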

DNA [18] = assay: Binding affinity to methicillin-resistant Staphylococcus aureus DNA assessed as DNA intercalation by competitive neutral red dye displacement based UV-Vis absorbance analysis; type: nucleic-acid assay

Row | SMILES | MIC (Staphylococcus aureus [1]) [µg/mL] | MIC (Acinetobacter baumannii) [µg/mL] | MIC (Staphylococcus aureus [2]) [µg/mL] | MIC (Enterococcus faecalis [3]) [µg/mL] | MIC (Staphylococcus aureus [4]) [µg/mL] | MIC (Pseudomonas aeruginosa [5]) [µg/mL] | MIC (Escherichia coli [6]) [µg/mL] | MIC (Klebsiella pneumoniae) [µg/mL] | MIC (Escherichia coli [7]) [µg/mL] | MIC (Staphylococcus aureus [8]) [µg/mL] | MIC (Pseudomonas aeruginosa [9]) [µg/mL] | also measured
1 | Cc1nccn1C(CO)CS(=O)(=O)c1ccc(N)cc1 (stereo not drawn) | 64 (≈ 217 µM) | 16 (≈ 54.2 µM) | 64 (≈ 217 µM) | 8 (≈ 27.1 µM) | 128 (≈ 433 µM) | 64 (≈ 217 µM) | 32 (≈ 108 µM) | 128 (≈ 433 µM) | 128 (≈ 433 µM) | 16 (≈ 54.2 µM) | 128 (≈ 433 µM) | 
2 | Nc1ccc(S(=O)(=O)CC(CO)n2cnc(Br)c2)cc1 (stereo not drawn) | 64 (≈ 178 µM) | 64 (≈ 178 µM) | 64 (≈ 178 µM) | 64 (≈ 178 µM) | 64 (≈ 178 µM) | 32 (≈ 88.8 µM) | 32 (≈ 88.8 µM) | 256 (≈ 711 µM) | 64 (≈ 178 µM) | 16 (≈ 44.4 µM) | 256 (≈ 711 µM) | 
3 | CCc1nc(C)cn1C(CO)CS(=O)(=O)c1ccc(NC(C)=O)cc1 (stereo not drawn) | 32 (≈ 87.6 µM) | 64 (≈ 175 µM) | 128 (≈ 350 µM) | 16 (≈ 43.8 µM) | 64 (≈ 175 µM) | 32 (≈ 87.6 µM) | 32 (≈ 87.6 µM) | 128 (≈ 350 µM) | 64 (≈ 175 µM) | 4 (≈ 10.9 µM) | 128 (≈ 350 µM) | Activity (Staphylococcus aureus [10]): Active; Ratio (Staphylococcus aureus [11]): 2; Activity (DNA [12]): Active; Activity [13]: Non-Toxic; Ratio (Enterococcus faecalis [14]): 32; Ratio (Staphylococcus aureus [15]): 16; Activity (DNA [16]): Active; Activity (DNA [17]): Active; Activity (Calf thymus DNA): inactive; Activity (DNA [18]): Active
4 | CCc1nc(C)cn1C(CO)CS(=O)(=O)c1ccc(N)cc1 (stereo not drawn) | 128 (≈ 396 µM) | 64 (≈ 198 µM) | 64 (≈ 198 µM) | 16 (≈ 49.5 µM) | 64 (≈ 198 µM) | 32 (≈ 98.9 µM) | 32 (≈ 98.9 µM) | 128 (≈ 396 µM) | 64 (≈ 198 µM) | 16 (≈ 49.5 µM) | 128 (≈ 396 µM) | 
5 | CC(=O)Nc1ccc(S(=O)(=O)CC(CO)n2ccnc2)cc1 (stereo not drawn) | 32 (≈ 99 µM) | 64 (≈ 198 µM) | 64 (≈ 198 µM) | 32 (≈ 99 µM) | 64 (≈ 198 µM) | 64 (≈ 198 µM) | 64 (≈ 198 µM) | 128 (≈ 396 µM) | 64 (≈ 198 µM) | 32 (≈ 99 µM) | 128 (≈ 396 µM) | 
6 | Cc1nc(I)cn1C(CO)CS(=O)(=O)c1ccc(N)cc1 (stereo not drawn) | 64 (≈ 152 µM) | 32 (≈ 76 µM) | 64 (≈ 152 µM) | 64 (≈ 152 µM) | 64 (≈ 152 µM) | 32 (≈ 76 µM) | 32 (≈ 76 µM) | 64 (≈ 152 µM) | 128 (≈ 304 µM) | 32 (≈ 76 µM) | 128 (≈ 304 µM) | 
7 | CC(=O)Nc1ccc(S(=O)(=O)CC(CO)n2ccnc2C)cc1 (stereo not drawn) | 32 (≈ 94.8 µM) | 16 (≈ 47.4 µM) | 64 (≈ 190 µM) | 64 (≈ 190 µM) | 64 (≈ 190 µM) | 64 (≈ 190 µM) | 32 (≈ 94.8 µM) | 128 (≈ 379 µM) | 64 (≈ 190 µM) | 8 (≈ 23.7 µM) | 128 (≈ 379 µM) | 
8 | CC(=O)Nc1ccc(S(=O)(=O)CC(CO)n2cc(I)nc2C)cc1 (stereo not drawn) | 64 (≈ 138 µM) | 64 (≈ 138 µM) | 64 (≈ 138 µM) | 256 (≈ 553 µM) | 64 (≈ 138 µM) | 32 (≈ 69.1 µM) | 32 (≈ 69.1 µM) | 256 (≈ 553 µM) | 64 (≈ 138 µM) | 64 (≈ 138 µM) | 256 (≈ 553 µM) | 
9 | CC(=O)Nc1ccc(S(=O)(=O)CC(CO)n2cnc(I)c2)cc1 (stereo not drawn) | 64 (≈ 142 µM) | 32 (≈ 71.2 µM) | 64 (≈ 142 µM) | 64 (≈ 142 µM) | 64 (≈ 142 µM) | 32 (≈ 71.2 µM) | 32 (≈ 71.2 µM) | 64 (≈ 142 µM) | 128 (≈ 285 µM) | 32 (≈ 71.2 µM) | 32 (≈ 71.2 µM) | 
10 | CCn1cc(C(=O)O)c(=O)c2cc(F)c(N3CCNCC3)cc21 [NORFLOXACIN] | 1 (≈ 3.13 µM) | 8 (≈ 25.1 µM) | 1 (≈ 3.13 µM) | 256 (≈ 802 µM) | 8 (≈ 25.1 µM) | 16 (≈ 50.1 µM) | 512 (≈ 1600 µM) | 256 (≈ 802 µM) | 512 (≈ 1600 µM) | 8 (≈ 25.1 µM) | 256 (≈ 802 µM) | Activity (Staphylococcus aureus [10]): inactive
11 | CCc1nccn1C(CO)CS(=O)(=O)c1ccc(NC(C)=O)cc1 (stereo not drawn) | 16 (≈ 45.5 µM) | 16 (≈ 45.5 µM) | 64 (≈ 182 µM) | 32 (≈ 91.1 µM) | 64 (≈ 182 µM) | 64 (≈ 182 µM) | 32 (≈ 91.1 µM) | 128 (≈ 364 µM) | 64 (≈ 182 µM) | 32 (≈ 91.1 µM) | 256 (≈ 728 µM) | 
12 | Cc1cn(C(CO)CS(=O)(=O)c2ccc(N)cc2)cn1 (stereo not drawn) | 64 (≈ 217 µM) | 16 (≈ 54.2 µM) | 32 (≈ 108 µM) | 16 (≈ 54.2 µM) | 64 (≈ 217 µM) | 32 (≈ 108 µM) | 64 (≈ 217 µM) | 32 (≈ 108 µM) | 64 (≈ 217 µM) | 8 (≈ 27.1 µM) | 128 (≈ 433 µM) | 
